In ChEMBL document CHEMBL3120102, “Structure-based design, synthesis and biological evaluation of novel anthra[1,2-d]imidazole-6,11-dione homologues as potential antitumor agents” (2013):

Tests used:
Format in all cases: functional
[1] = tested on: T47D; experiment: Cytotoxicity against human T47D cells assessed as growth inhibition after 48 hrs by SRB assay
Procedure, shortened: (§1)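 NCI 60-cell-line screen, two stages. Five-dose testing at […]. Cellular protein measured by sulforhodamine B colorimetry after 48 h drug exposure. A time-zero control and drug-free plates are used to derive GI50, TGI and LC50 from dose-response curves plotted as log10 concentration per cell line.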

[2] = tested on: MDA-MB-231; experiment: Cytotoxicity against human MDA-MB-231 cells assessed as growth inhibition after 48 hrs by SRB assay
Procedure, shortened: (§2)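 NCI 60-cell-line screen, five-dose stage: each cell line exposed for 48 h to five concentrations spanning five log steps; cellular protein measured by sulforhodamine B colorimetry. A time-zero cell control and plates without drug are used to derive GI50, TGI and LC50 from log-concentration dose-response curves.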

[3] = tested on: MCF7; experiment: Cytotoxicity against human MCF7 cells assessed as growth inhibition after 48 hrs by SRB assay; procedure, shortened: as §2
[4] = tested on: DU-145; experiment: Cytotoxicity against human DU145 cells assessed as growth inhibition after 48 hrs by SRB assay
Procedure, shortened: (§3)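 NCI 60-cell-line five-dose screen at […]. Drug exposure was 48 h, followed by sulforhodamine B protein staining. GI50, TGI and LC50 were calculated against a time-zero control and untreated plates, with dose–response curves plotted from log10 concentration.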

[5] = tested on: TK-10; experiment: Cytotoxicity against human TK10 cells assessed as growth inhibition after 48 hrs by SRB assay; procedure, shortened: as §1
[6] = tested on: SN12C; experiment: Cytotoxicity against human SN12C cells assessed as growth inhibition after 48 hrs by SRB assay; procedure, shortened: as §1
[7] = tested on: RXF 393; experiment: Cytotoxicity against human RXF393 cells assessed as growth inhibition after 48 hrs by SRB assay; procedure, shortened: as §2
[8] = tested on: SK-OV-3; experiment: Cytotoxicity against human SKOV3 cells assessed as growth inhibition after 48 hrs by SRB assay; procedure, shortened: as §2
[9] = (§4) Cytotoxicity against human NCI-ADR-RES cells assessed as growth inhibition after 48 hrs by SRB assay; procedure, shortened: as §2
[10] = tested on: NCI/ADR-RES; experiment: as §4; procedure, shortened: as §2
[11] = (§5) Cytotoxicity against human OVCAR5 cells assessed as growth inhibition after 48 hrs by SRB assay; details: OVCAR-5, 48 h; procedure, shortened: as §2
[12] = tested on: OVCAR-5; experiment: as §5; procedure, shortened: as §2
[13] = tested on: SK-MEL-2; experiment: Cytotoxicity against human SK-MEL-2 cells assessed as growth inhibition after 48 hrs by SRB assay; procedure, shortened: as §2
[14] = tested on: MDA-MB-435; experiment: Cytotoxicity against human MDA-MB-435 cells assessed as growth inhibition after 48 hrs by SRB assay; procedure, shortened: as §2
[15] = tested on: M14; experiment: Cytotoxicity against human M14 cells assessed as growth inhibition after 48 hrs by SRB assay; procedure, shortened: as §3
[16] = tested on: U-251; experiment: Cytotoxicity against human U251 cells assessed as growth inhibition after 48 hrs by SRB assay; procedure, shortened: as §1
[17] = tested on: SNB-75; experiment: Cytotoxicity against human SNB75 cells assessed as growth inhibition after 48 hrs by SRB assay; procedure, shortened: as §1
[18] = tested on: SW-620; experiment: Cytotoxicity against human SW620 cells assessed as growth inhibition after 48 hrs by SRB assay; procedure, shortened: as §1
[19] = tested on: KM12; experiment: Cytotoxicity against human KM12 cells assessed as growth inhibition after 48 hrs by SRB assay; procedure, shortened: as §3
[20] = tested on: NCI-H522; experiment: Cytotoxicity against human NCI-H522 cells assessed as growth inhibition after 48 hrs by SRB assay; procedure, shortened: as §2
[21] = tested on: NCI-H460; experiment: Cytotoxicity against human NCI-H460 cells assessed as growth inhibition after 48 hrs by SRB assay; procedure, shortened: as §2
[22] = tested on: HOP-62; experiment: Cytotoxicity against human HOP62 cells assessed as growth inhibition after 48 hrs by SRB assay; procedure, shortened: as §3
[23] = tested on: A549; experiment: Cytotoxicity against human A549 cells assessed as growth inhibition after 48 hrs by SRB assay; procedure, shortened: as §3
[24] = tested on: RPMI-8226; experiment: Cytotoxicity against human RPMI8226 cells assessed as growth inhibition after 48 hrs by SRB assay; procedure, shortened: as §2
[25] = tested on: MOLT-4; experiment: Cytotoxicity against human MOLT4 cells assessed as growth inhibition after 48 hrs by SRB assay; procedure, shortened: as §2
[26] = tested on: K562; experiment: Cytotoxicity against human K562 cells assessed as growth inhibition after 48 hrs by SRB assay; procedure, shortened: as §3
[27] = tested on: CCRF-CEM; experiment: Cytotoxicity against human CCRF-CEM cells assessed as growth inhibition after 48 hrs by SRB assay; procedure, shortened: as §3
[28] = tested on: CAKI-1; experiment: Cytotoxicity against human CAKI-1 cells assessed as cell growth at 10 uM after 48 hrs by SRB assay; details: CAKI-1, 48 h, read-out: Activity

## O=C1c2ccccc2C(=O)c2c1ccc1nc(SCCN3CCCC3)[nH]c21
[1]
  GI50: 17.5 µM
  LC50: 92.8 µM
  TGI: 40.3 µM
  growth inhibition (GI): Dose-dependent effect
[2]
  growth inhibition (GI): Dose-dependent effect
[2]; MDA-MB-231, 48 h
  GI50: 4.46 µM
  LC50: 43.9 µM
  TGI: 16.2 µM
[3]
  growth inhibition (GI): Dose-dependent effect
[3]; MCF7, 48 h
  GI50: 1.74 µM
  LC50 (concentration killing 50% of cells): 45.6 µM
  TGI: 7.52 µM
[4]
  growth inhibition (GI): Dose-dependent effect
[4]; DU-145, 48 h
  GI50: 3.42 µM
  TGI: 14.9 µM
[4]; DU-145, 48 h, read-out: LC50 (the source's name)
  CC50: 39.6 µM
[5]
  growth inhibition (GI): Dose-dependent effect
[5]; TK-10, 48 h
  GI50: 4.22 µM
  LC50: 46.8 µM
  TGI: 19.1 µM
[6]
  GI50: 5.96 µM
  TGI: 19.6 µM
  growth inhibition (GI): Dose-dependent effect
[6]; read-out: LC50 (the source's name)
  CC50: 46.1 µM
[7]
  growth inhibition (GI): Dose-dependent effect
[7]; RXF 393, 48 h
  GI50: 3.08 µM
  TGI: 16.3 µM
[7]; RXF 393, 48 h, read-out: LC50 (the source's name)
  CC50: 48.5 µM
[8]
  growth inhibition (GI): Dose-dependent effect
[8]; SK-OV-3, 48 h
  GI50: 10.5 µM
  LC50 (concentration killing 50% of cells present at time zero): 54 µM
  TGI: 23.8 µM
[9]
  GI50: 6.98 µM
  LC50 (concentration causing 50% net cell kill): > 100 µM
  TGI: 33.7 µM
[10]
  growth inhibition (GI): Dose-dependent effect
[11]
  GI50: 15.5 µM
  LC50: 55.8 µM
  TGI: 29.4 µM
[12]
  growth inhibition (GI): Dose-dependent effect
[13]
  growth inhibition (GI): Dose-dependent effect
[13]; SK-MEL-2, 48 h
  GI50: 17.1 µM
  LC50 (50% lethal concentration): 63.5 µM
  TGI: 32.9 µM
[14]
  growth inhibition (GI): Dose-dependent effect
[14]; MDA-MB-435, 48 h
  GI50: 4.18 µM
  LC50: 43.9 µM
  TGI: 16.2 µM
[15]
  growth inhibition (GI): Dose-dependent effect
[15]; M14, 48 h
  GI50: 8.24 µM
  LC50: 47.9 µM
  TGI: 21.2 µM
[16]
  growth inhibition (GI): Dose-dependent effect
[16]; U-251, 48 h
  GI50: 6.84 µM
  TGI: 20.3 µM
[16]; U-251, 48 h, read-out: LC50 (the source's name)
  CC50: 47.1 µM
[17]
  growth inhibition (GI): Dose-dependent effect
[17]; SNB-75, 48 h
  GI50: 12.3 µM
  LC50: 51.5 µM
  TGI: 25.2 µM
[18]
  growth inhibition (GI): Dose-dependent effect
[18]; SW-620, 48 h
  GI50: 1.94 µM
  LC50: 19.7 µM
  TGI: 5.09 µM
[19]
  growth inhibition (GI): Dose-dependent effect
[19]; KM12, 48 h
  GI50: 2.32 µM
  TGI: 6.16 µM
[19]; KM12, 48 h, read-out: LC50 (the source's name)
  CC50: 24.4 µM
[20]
  growth inhibition (GI): Dose-dependent effect
[20]; NCI-H522, 48 h
  TGI: 32.5 µM
[21]
  growth inhibition (GI): Dose-dependent effect
[21]; NCI-H460, 48 h
  TGI: 4.77 µM
[22]
  growth inhibition (GI): Dose-dependent effect
[22]; HOP-62, 48 h
  GI50: 18 µM
  TGI: 33.2 µM
[23]
  growth inhibition (GI): Dose-dependent effect
[23]; A549, 48 h
  GI50: 3.8 µM
  TGI: 15 µM
[24]
  growth inhibition (GI): Dose-dependent effect
[24]; RPMI-8226, 48 h
  GI50: 1.79 µM
  LC50 (concentration causing 50% net cell kill): 15.4 µM
  TGI: 4.31 µM
[25]
  growth inhibition (GI): Dose-dependent effect
[25]; MOLT-4, 48 h
  GI50: 1.51 µM
  LC50 (50% lethal concentration): 19.1 µM
  TGI: 4.29 µM
[26]
  growth inhibition (GI): Dose-dependent effect
[26]; K562, 48 h
  GI50: 1.7 µM
  TGI: 5.2 µM
[26]; K562, 48 h, read-out: LC50 (the source's name)
  CC50: 72 µM
[27]
  GI50: 3.34 µM
  LC50: 62.8 µM
  TGI: 15.6 µM
  growth inhibition (GI): Dose-dependent effect

## O=C1c2ccccc2C(=O)c2c1ccc1[nH]c(=S)[nH]c21
[28]
  growth at 10 µM: 91.2%
